Here are results for one molecule from ChEMBL document CHEMBL3769342, “Supramolecular Inhibition of Neurodegeneration by a Synthetic Receptor” (ACS Med Chem Lett, 2015).

Series [1] in a line: Binding affinity to MPP+ assessed as upfield shift resonance at 1.2 equivalents of compound by 1H NMR analysis.
The nature of series [2]: Binding affinity to MPTP by ESI-MS analysis.
A short description of series [3]: Binding affinity to MPTP assessed as upfield shift resonance at 1.2 equivalents of compound by 1H NMR analysis.
Series [4] is described as follows: Binding affinity to MPP+ in PBS buffer solution at pH 7.4 by UV-vis titration method. The procedure, abridged:
(§1)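 UV-vis titration in 0.01 M PBS, pH 7.4: host added in increasing amounts to the guest solution. Guest absorbance followed at 242 nm, plotted against host concentration and fitted by nonlinear least squares to a 1:1 model to give Ka.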

Series [5] in a line: Binding affinity to MPTP at 0.5 equivalents of compound by 1H NMR analysis.
The species named for series [6] is Danio rerio. Nature of the series: Neurotoxicity in zebrafish model of MPTP-induced tyrosine hydroxylase defeciency assessed as phenotypic changes at 100 uM after 48 hrs by immunofluorescence assay. It is filed as organism-based. As to conditions: in vivo.
Series [7] in a line: Neurotoxicity in zebrafish larvae assessed as tyrosine hydroxylase viability in neuron at 100 uM after 48 hrs by immunofluorescence assay relative to control. It is filed as organism-based, Danio rerio. The note with it: tyrosine hydroxylase-positive neurons, read-out: Activity.
Series [8] in a line: Binding affinity to MPP+ by ESI-MS analysis.
Series [9] is filed under the species Danio rerio. Nature of the series: Neuroprotective activity against MPTP-induced tyrosine hydroxylase deficiency in zebrafish larval brain assessed as tyrosine hydroxylase viability in neuron at 100 uM after 48 hrs by immunofluorescence assay (reference value: 49.93 +/- 5.26%). It is filed as functional.
Series [10] is described as follows: Binding affinity to MPTP in PBS buffer solution at pH 7.4 by UV-vis titration method. The procedure, abridged:
as §1

The species entered for series [11] is Danio rerio. Nature of the series: Neurotoxicity in zebrafish larvae assessed as swimming distance at 100 uM incubated for 5 days measured for 45 mins by automated video tracking system based method (reference value: 3773.21 +/- 386.24 cm). In kind it is ADME, organism-based. As to conditions: in vivo.
Series [12] is filed under the species Danio rerio. Nature of the series: Neuroprotective activity against MPTP-induced locomotion defeciency in zebrafish larvae assessed as swimming distance at 100 uM incubated for 5 days measured for 45 mins by automated video tracking system based method (reference value: 1368.76 +/- 404.62 cm). In kind it is functional.

Activity calls are given as the source filed them. The rule behind the calls is not given here.

For `O=C1N2CN3C(=O)N4CN5C(=O)N6CN7C(=O)N8CN9C(=O)N%10CN%11C(=O)N%12CN%13C(=O)N%14CN1[C@H]1[C@@H]2N2CN%15C(=O)N(CN%16C(=O)N(CN%17C(=O)N(CN%18C(=O)N(CN%19C(=O)N(CN%20C(=O)N(CN1C2=O)[C@H]%14[C@@H]%20%13)[C@H]%12[C@@H]%19%11)[C@H]%10[C@@H]%189)[C@H]8[C@@H]%177)[C@H]6[C@@H]%165)[C@H]4[C@@H]%153`, the result in [1], in series [2], in series [5] and in series [8] was Active. Further, the Activity is under 1 ppm in series [3]; “Non-toxic” in [6]; 79.44% in series [9]; 4167.89 cm in [11]; 3487.02 cm in series [12]. The Ka worked out at 1.05 ×10⁵ /M in series [4] and 4.8 ×10⁴ /M in series [10]. Also, the viability at 48 h, 100 µM in series [7] is 91%.
